The values below come from ChEMBL document CHEMBL1137859, “Synthesis of C8-linked pyrrolo[2,1-c][1,4]benzodiazepine-benzimidazole conjugates with remarkable DNA-binding affinity” (2004).

In general, ΔTm refers to the change in melting temperature against a reference sample.

Experiment [1] relates to Calf thymus DNA. Nature of the experiment: Thermal denaturation of calf thymus DNA at 18 h, incubation at 37 degree C. The class given is nucleic-acid assay. The note with it: Bos taurus. The gist of the method: (§1)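 CT-DNA (100 μM) with ligand 20 μM (PBD/DNA molar ratio 1:5) in aqueous sodium phosphate buffer (10 mM sodium phosphate + 1 mM EDTA, pH 7.00±0.01). Incubated at 37 °C for 0 h or 18 h, then thermal helix→coil melting followed. ΔTm taken relative to DNA alone (Tm mean of 20 separate determinations). ΔTm values ±0.05–0.1 °C.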

For experiment [2], the system named is Calf thymus DNA. Nature of the experiment: Thermal denaturation of calf thymus DNA at 0 h, incubation at 37 degree C. It is filed as nucleic-acid assay. The note with it: Bos taurus. In short, it runs like this: as §1
The next experiment deals with NCI-H522. Nature of the experiment: In vitro concentration required to produce 50% lethality against human non small cell lung NCI-H522 cell line. It is filed as functional. As to conditions: read-out: LC50 (the source's name).
The subject of a further experiment is 786-0. Description: In vitro concentration required to produce 50% lethality against human renal 786-0 cell line. It is filed as functional. As to conditions: read-out: LC50 (the source's name).
Another experiment has as its system BT-549. Description: In vitro concentration required to produce 50% lethality against human breast BT-549 cell line. The note with it: read-out: LC50 (the source's name). The class given is functional.
For a further experiment, the system named is SNB-19. Nature of the experiment: In vitro concentration required to produce 50% lethality against human CNS SNB-19 cell line. It is filed as functional. The note with it: read-out: LC50 (the source's name).
Another experiment deals with RXF 393. Description: In vitro concentration required to produce 50% lethality against human renal RXF 393 cell line. The class given is functional. As to conditions: read-out: LC50 (the source's name).
The subject of the next experiment is TK-10. Description: In vitro concentration required to produce 50% lethality against human renal TK-10 cell line. The note with it: read-out: LC50 (the source's name). The class given is functional.
A further experiment deals with T47D. Description: In vitro concentration required to produce 50% lethality against human breast T47D cell line. It is filed as functional. The note with it: read-out: LC50 (the source's name).
Experiment [3] in a line: In vitro concentration required to produce 50% lethality against human CNS […] cell line. The class given is functional. As to conditions: read-out: LC50 (the source's name).
A further experiment relates to HOP-62. Nature of the experiment: In vitro concentration required to produce 50% lethality against human non small cell lung HOP-62 cell line. The class given is functional. As to conditions: read-out: LC50 (the source's name).
The test system of the next experiment is PC-3. Nature of the experiment: In vitro concentration required to produce 50% lethality against human prostate PC-3 cell line. The class given is functional. As to conditions: read-out: LC50 (the source's name).
For a further experiment, the system named is SN12C. Description: In vitro concentration required to produce 50% lethality against human renal SN12C cell line. It is filed as functional. As to conditions: read-out: LC50 (the source's name).
Another experiment relates to OVCAR-5. Description: In vitro concentration required to produce 50% lethality against human ovarian OVCAR-5 cell line. It is filed as functional. The note with it: read-out: LC50 (the source's name).
Another experiment relates to OVCAR-3. Nature of the experiment: In vitro concentration required to produce 50% lethality against human ovarian OVCAR-3 cell line. As to conditions: read-out: LC50 (the source's name). The class given is functional.
The test system of a further experiment is A498. Description: In vitro concentration required to produce 50% lethality against human renal A-498 cell line. The class given is functional. As to conditions: read-out: LC50 (the source's name).
Another experiment concerns KM12. Description: In vitro concentration required to produce 50% lethality against human colon KM12 cell line. It is filed as functional. The note with it: read-out: LC50 (the source's name).
The subject of the next experiment is M14. Nature of the experiment: In vitro concentration required to produce 50% lethality against human melanoma M14 cell line. As to conditions: read-out: LC50 (the source's name). It is filed as functional.
Another experiment has as its system SF-539. Nature of the experiment: In vitro concentration required to produce 50% lethality against human CNS SF-539 cell line. As to conditions: read-out: LC50 (the source's name). The class given is functional.
Another experiment concerns SK-MEL-5. Nature of the experiment: In vitro concentration required to produce 50% lethality against human melanoma SK-MEL-5 cell line. The note with it: read-out: LC50 (the source's name). The class given is functional.
The next experiment deals with EKVX. Nature of the experiment: In vitro concentration required to produce 50% lethality against human non small cell lung EKVX cell line. The note with it: read-out: LC50 (the source's name). It is filed as functional.
The next experiment has as its system UACC-62. Description: In vitro concentration required to produce 50% lethality against human melanoma UACC-62 cell line. The note with it: read-out: LC50 (the source's name). The class given is functional.
The subject of the next experiment is SK-MEL-2. Description: In vitro concentration required to produce 50% lethality against human melanoma SK-MEL-2 cell line. The class given is functional. The note with it: read-out: LC50 (the source's name).
Another experiment relates to Malme-3M. Description: In vitro concentration required to produce 50% lethality against human melanoma MALME-3M cell line. The class given is functional. As to conditions: read-out: LC50 (the source's name).
In the next experiment the test system is MDA-MB-435. Description: In vitro concentration required to produce 50% lethality against human breast MDA-MB-435 cell line. The class given is functional. As to conditions: read-out: LC50 (the source's name).
A further experiment deals with NCI-H226. Description: In vitro concentration required to produce 50% lethality against human non small cell lung NCI-H226 cell line. The class given is functional. The note with it: read-out: LC50 (the source's name).
The subject of another experiment is MDA-MB-231. Description: In vitro concentration required to produce 50% lethality against human breast MDA-MB-231/ATCC cell line. The class given is functional. The note with it: read-out: LC50 (the source's name).
The test system of the next experiment is OVCAR-8. Nature of the experiment: In vitro concentration required to produce 50% lethality against human ovarian OVCAR-8 cell line. The class given is functional. The note with it: read-out: LC50 (the source's name).
Experiment [4] can be described thus: In vitro concentration required to produce 50% lethality against human prostate DU-145 cell line. It is filed as functional. As to conditions: read-out: LC50 (the source's name).
A further experiment relates to IGROV-1. Description: In vitro concentration required to produce 50% lethality against human ovarian IGROVI cell line. It is filed as functional. The note with it: read-out: LC50 (the source's name).

Consider `COc1cc2c(cc1OCCCCOc1ccc(-c3nc4ccccc4[nH]3)cc1)N=C[C@@H]1CCCN1C2=O`, for which the shift in melting temperature (ΔTm) in the experiment with Calf thymus DNA [1] amounted to 4 °C; in the experiment on Calf thymus DNA [2] it was 3.8 °C.
Taken in the same sequence, the figures for `COc1cc2c(cc1OCCCCOc1ccc(-c3nc4cc(N5CCN(C)CC5)ccc4[nH]3)cc1)N=C[C@@H]1CCCN1C2=O` were 15.5 °C and 15.5 °C.
Taken in the same sequence, the figures for `CN1CCN(c2ccc3[nH]c(-c4ccc(O)cc4)nc3c2)CC1` were 2.9 °C and 2.9 °C.
In the case of `COc1cc2c(cc1OCCCOc1ccc(-c3nc4ccc(N5CCN(C)CC5)cc4[nH]3)cc1)N=C[C@@H]1CCCN1C2=O`, the CC50 with NCI-H522 was 0.01 µM; in the experiment on 786-0 it was 31.2 µM; in the experiment on BT-549, 12.6 µM; with SNB-19 it was 47.5 µM; in the experiment on RXF 393, 0.01 µM; with TK-10, 39.7 µM. For the same compound, the CC50 in the experiment on T47D was 42.1 µM; in experiment [3], 27.8 µM; in the experiment on HOP-62, 17.4 µM; in the experiment on PC-3 it was 16.4 µM; in the experiment with SN12C, 18.7 µM; with OVCAR-5 it was 33.9 µM. The CC50 was 34.6 µM in the experiment on OVCAR-3; 0.01 µM with A498; 45.2 µM with KM12; 0.01 µM in the experiment on M14; 0.01 µM with SF-539; 0.01 µM in the experiment on SK-MEL-5. The CC50 with EKVX was 25.2 µM; with UACC-62, 0.01 µM; in the experiment on SK-MEL-2, 0.01 µM; in the experiment on Malme-3M, 34.4 µM; with MDA-MB-435, 0.01 µM; in the experiment on NCI-H226, 23.5 µM. In addition, the CC50 in the experiment on MDA-MB-231 stood at 13.5 µM; with OVCAR-8, 21 µM; in experiment [4], 33.7 µM; in the experiment on IGROV-1 it was 45.3 µM. In addition, the ΔTm was 22.5 °C in the experiment with Calf thymus DNA [1] and 16.6 °C with Calf thymus DNA [2].
For the compound `COc1cc2c(cc1O)N=C[C@H]1CCCN1C2=O`, the thermal shift (ΔTm) in the experiment with Calf thymus DNA [2] was 0.3 °C.
For the compound `COc1cc2c(cc1OCCCCCOc1ccc(-c3nc4ccccc4[nH]3)cc1)N=C[C@@H]1CCCN1C2=O`, the ΔTm was found to be 11 °C in the experiment on Calf thymus DNA [1] and 10.3 °C in the experiment on Calf thymus DNA [2].
For the compound `COc1cc2c(cc1OCCCCCOc1ccc(-c3nc4cc(N5CCN(C)CC5)ccc4[nH]3)cc1)N=C[C@@H]1CCCN1C2=O`, the results for the ΔTm with Calf thymus DNA [1] and with Calf thymus DNA [2] were 22.6 °C and 22.4 °C, respectively.
For `COc1cc2c(cc1OCCCOc1ccc(-c3nc4ccccc4[nH]3)cc1)N=C[C@@H]1CCCN1C2=O`, the ΔTm in the experiment on Calf thymus DNA [1] is 11.4 °C; in the experiment with Calf thymus DNA [2], 11 °C.
